Screening results (PubChem)
UPR XBP1 act: adaptive UPR (XBP1) activation; activation, % at 20 µM; CHO-XBP1 luciferase reporter, IRE1-XBP1 UPR activation, luminescence; percent of tunicamycin response, DMSO as zero; 330,000 compounds, 0.33% hits;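 active means versus positive control, 20 µM dose yields 30% or more activation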;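 further: 100% = tunicamycin at 10 µg/mL and 0% = DMSO only wells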
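Material – CHO cell line with stable XBP1 luciferase reporter · Buffer or medium – F12 plus 10% FBS · Compound – single point, 20 µM final compound, 1% DMSO · Schedule – 16-18 h cell attachment at 37 °C, then 6 h compound exposure · Signal – Steady-Glo luminescence read · Benchmarks – high control tunicamycin 10 µg/mL final, low control DMSO vehicle only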
Jurkat NFkB inh: lowers PMA/ionomycin-induced NF-kB signal in Jurkat cells | PMA/ionomycin-induced NF-kB luciferase reporter, luminescence | inhibition, % at 4 µM | 330,000 compounds, 0.53% hits; in the data active means inhibition above about 50%
CHOP inh: CHOP inhibition in unfolded protein response | CHO-K1 CHOP-promoter luciferase, tunicamycin-induced, 15-18 h | inhibition, % at 10 µM | 220,000 compounds, 3.8% hits | AID 2732;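 active means compounds that reduced the stress-induced luciferase reporter signal by more than about 70% of percent inhibition, limit read from the data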;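 further: 0% = tunicamycin plus vehicle and 100% = wells without tunicamycin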
CHOP UPR activ: activators of apoptotic arm of unfolded protein response (CHOP); CHO-CHOP luciferase reporter, UPR activation, luminescence; percent of tunicamycin response over DMSO baseline; activation, % at 10 µM; 330,000 compounds, 0.34% hits;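 active means at 10 µM dose, activation of 40% or more, normalized to positive control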;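 further: 100% = tunicamycin at 10 µg/mL and 0% = DMSO alone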
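System: CHO CHOP reporter cells. Amount: 500 cells per well. Buffer or medium: F12 medium, 10% FBS. Compound dosing: one dose, 10 µM in 0.5% DMSO. Incubation: 6 h compound exposure at 37 °C after overnight seeding. Technique: Steady-Glo luciferase luminescence. Benchmarks: tunicamycin and DMSO controls.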
Gli-Sufu block: Gli-Sufu pathway antagonism | inhibition, % at 5 µM | 340,000 compounds, 0.74% hits | Sufu-KO-LIGHT fibroblasts, Gli luciferase reporter luminescence;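 active means inhibition above about 55%, limit read from the data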;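 further: 0% = DMSO-treated cells and 100% = wells with medium but no cells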
697 NFkB inh: lowers PMA/ionomycin-induced NF-kB signal in 697 B cells. 697 B-cell NF-kB luciferase reporter, 16 h. inhibition, % at 4 µM. 330,000 compounds, 0.33% hits. AID 435022; in the data active means inhibition above about 35%
697 NFkB conf: inhibitors of the PMA/ionomycin-induced NF-kB reporter in 697 B cells, retest; inhibition, % at 4 µM; AID 449746; 697 B-cell NF-kB luciferase, 16 h; 2,000 compounds, 35% hits; shares compounds with 697 NFkB inh; in the data active means inhibition mostly above about 28%, no sharp cut-off; inactive means mostly below about 22%
* = called active by the depositor; i = inactive; · = no result shown. Hits are enriched below; roughly 3.9% of the tested compounds scored in any of these assays.

SMILES | UPR XBP1 act | Jurkat NFkB inh | CHOP inh | CHOP UPR activ | Gli-Sufu block | 697 NFkB inh | 697 NFkB conf
Cc1ccc(C2CC(=O)Oc3cc(C)c(Br)c(C)c32)cc1 (stereo not drawn) | -0.9 | · | · | 1.4 | 8.0 | 23.9 | ·
CCN1C(=O)c2cccc3c(S(=O)(=O)Nc4ccccc4)ccc1c23 | -0.1 | -1.6 | 9.8 | 1.1 | 42.2 | 52.2* | 43.2*
CCN1C(=O)c2cccc3c(S(=O)(=O)Nc4ccncc4)ccc1c23 | 0.2 | -1.1 | -12.7 | -0.3 | 7.3 | 37.3* | 9.6
COc1cc2c3c(c1)c(N=NC(N)=S)c(O)n3C(C)(C)C=C2C | 26.4 | -0.5 | -8.7 | 0.6 | -11.2 | 41.8* | 41.7*
COc1cccc(C(=O)N/N=C(/CCC(=O)O)c2ccccc2)c1 | -5.4 | -4.4 | 28.9 | -1.2 | -0.7 | -11.4 | ·
CCCCCN(C(=O)CCC(=O)OCc1cccc(F)c1)c1c(N)n(CCCC)c(=O)[nH]c1=O | -2.1 | -3.6 | · | -1.3 | 12.7 | 11.6 | ·
COc1cccc(CC2(CO)CCN(S(=O)(=O)c3ccc(OC)cc3OC)CC2)c1 | -7.2 | 4.4 | · | 0.4 | 9.8 | 1.8 | ·
Cc1cc(C)c(-c2csc(NC(=O)c3n[nH]c(=O)c4ccccc34)n2)c(C)c1 | -0.7 | -13.7 | 30.0 | 2.8 | 15.1 | -333.0 | -227.4
CCCN(CC(=O)Nc1cccc(S(N)(=O)=O)c1)CC(=O)Nc1ccc(F)c(F)c1F | 0.4 | 3.3 | 0.1 | 2.0 | 1.7 | 17.0 | ·
CC(=O)Nc1ccc(N(C(=O)c2ccccn2)C(C(=O)NC2CCCCC2)c2ccc(F)cc2)cc1 (stereo not drawn) | -3.6 | 3.3 | · | -1.1 | 48.4 | 17.8 | ·
COc1ccc2cc(-c3cc(C(=O)O)c4ccccc4n3)ccc2c1 | -5.8 | -18.5 | -5.1 | -6.8 | -120.9 | -344.5 | -351.0
N#Cc1ccccc1CSc1nc(N)cc(N)n1 | -4.4 | -9.9 | · | 0.3 | -12.1 | -6.4 | ·
O=C(CCc1nc2ccccc2[nH]c1=O)OCC(=O)c1ccc(Cl)cc1 | -2.8 | 11.4 | 1.3 | 2.4 | -1.0 | 10.9 | ·
Cc1c([N+](=O)[O-])cc(N2C(=O)C=CC2=O)cc1[N+](=O)[O-] | · | · | · | · | 0.0 | · | ·
C(=N\Nc1nc2ccccc2s1)/c1cccs1 | 2.5 | -136.9 | 65.6 | 1.8 | 22.6 | -327.2 | -303.8
CC(C)OC(=O)c1ccccc1C(=O)c1ccc(N)c([N+](=O)[O-])c1 | -1.4 | 6.0 | 37.4 | -1.8 | 4.6 | -1.1 | ·
COc1ccc(-c2nc(NC(=O)c3n[nH]c(=O)c4ccccc34)sc2C)cc1 | -0.6 | -41.6 | 99.8* | 3.1 | 7.0 | i | -52.5
Cc1oc(-c2ccccc2F)nc1CS(=O)(=O)CC(=O)N1CCOCC1 | -5.2 | 4.0 | 28.6 | 1.9 | -1.4 | 4.7 | ·
CNc1cc(-n2nc(C)cc2-c2ccccc2)ncn1 | -0.1 | -6.0 | -14.8 | 0.0 | -4.6 | -13.5 | ·
O=C(CSc1nc(C(F)(F)F)cc(=O)[nH]1)N1CCCC1 | 1.2 | -1.3 | · | -0.8 | 0.8 | -27.0 | ·
CC(=O)Nc1ccc(/C=C(\C#N)C(=O)NC2CCCCC2)cc1 | -5.4 | 3.0 | 6.2 | -1.5 | 3.3 | 45.9* | -7.9
CCN(CC(=O)N1CCOCC1)S(=O)(=O)c1ccc(F)cc1 | -2.6 | 3.0 | · | -0.3 | -17.9 | 2.9 | ·
Cc1[nH]nc2c1C(c1ccco1)C(C#N)=C(N)O2 (stereo not drawn) | 0.8 | 19.6 | -20.9 | 1.0 | -1.2 | 17.8 | ·
CC(=O)c1c(-c2ccccc2)c2cc(Cl)ccc2[nH]c1=O | -0.7 | -1.5 | 5.0 | -0.9 | 1.4 | 36.2* | -6.1
CCCCN(C(=O)CSCC(=O)Nc1ccc(C)cc1)c1c(N)n(CC(C)C)c(=O)[nH]c1=O | -2.1 | 2.6 | · | 1.0 | 2.3 | 23.8 | ·
SMILES | UPR XBP1 act | Jurkat NFkB inh | CHOP inh | CHOP UPR activ | Gli-Sufu block | 697 NFkB inh | 697 NFkB conf
O=C1NC[C@@H](c2ccccc2)OC(=O)[C@H](Cc2ccc(F)cc2)C/C=C\C[C@H]1CC(=O)N(CCO)Cc1ccccc1 | -1.6 | -3.1 | · | 0.4 | 15.1 | 10.6 | ·
CCOC(=O)C(C(=O)N(C)Cc1ccccc1)C1CCCCC1 (stereo not drawn) | -3.1 | -10.5 | · | 1.5 | -0.7 | -37.5 | ·
Cc1ccc2nc(NC(=O)C3CCCN(S(=O)(=O)c4cccc5nonc45)C3)sc2c1 (stereo not drawn) | -0.3 | 5.4 | 35.5 | 3.9 | · | -13.2 | ·
Cc1ccc(-c2cc(C(=O)N3CC4(C)CC3CC(C)(C)C4)no2)cc1 (stereo not drawn) | -2.9 | -24.3 | · | -0.2 | 8.9 | -31.4 | ·
CCOC(=O)C1=C(C)N(C)C(C)=C(C(=O)OCC)C1c1ccc(C(=O)OC)cc1 | -1.7 | 17.0 | 28.4 | -1.0 | 8.1 | 14.3 | ·
CCOC(=O)c1c(C)n(-c2ccc(F)cc2)c2ccc(O)cc12 | -0.1 | -6.0 | · | 2.3 | -2.4 | -3.7 | ·
Cc1cccc(NC(=S)NC2CCN(Cc3ccccc3)CC2)c1C | -4.5 | -8.3 | 0.8 | 0.6 | 23.6 | -4.5 | ·
COc1ccc(N(CC(=O)N2CCN(c3ccc(Cl)cc3)CC2)S(=O)(=O)c2c(C)n[nH]c2C)cc1 | -3.2 | 13.6 | 17.4 | 2.2 | 37.9 | 36.6* | 31.6*
O=C(Oc1cccc(/C=N/Nc2nc(N3CCOCC3)nc(N3CCOCC3)n2)c1)c1ccco1 | 1.6 | -6.4 | -21.3 | -1.6 | 8.9 | 44.3* | 24.6*
CCN1C(=O)c2cccc3c(S(=O)(=O)NCC4CCCO4)ccc1c23 (stereo not drawn) | -3.1 | 1.1 | -1.0 | -0.2 | 17.1 | 37.5* | 59.3*
CNC(=O)NC(=O)CN1C(=O)NC2(CCOc3ccccc32)C1=O (stereo not drawn) | -0.3 | -7.3 | · | 0.1 | 5.9 | -5.4 | ·
Cn1c(=O)c(C(=O)Nc2ccccn2)c(O)c2ccccc21 | -1.5 | -74.9 | 71.9* | 4.2 | -40.9 | -300.3 | -250.3
Cc1cccc(-n2ncc3c(=O)[nH]c(SCC(=O)NCCC4=CCCCC4)nc32)c1 | 3.5 | -2.7 | · | 1.2 | 9.8 | -2.8 | ·
COc1ccc(Cn2c(-c3ccccc3)nc3c(c(=O)c4ccccc4n3C)c2=O)cc1 | 12.8 | 10.8 | 69.2 | 0.8 | 7.6 | -21.6 | ·
COCCn1c(=O)[nH]c(=O)c2c1nc(-c1cc(Br)c3c(c1)OCO3)n2Cc1ccccc1 | -0.2 | 2.7 | 2.6 | 6.0 | 5.8 | 12.2 | ·
Cc1ccccc1NC(=S)N(Cc1cccs1)C1CCCCC1 | -2.6 | 2.4 | 33.2 | -1.9 | 6.0 | 0.1 | ·
COc1ccc(CNC(=O)C[C@H]2C(=O)N(C3CCCCC3)C[C@@H]2Cc2ccccc2)cc1 | -2.6 | 16.1 | · | -1.4 | 3.0 | 18.6 | ·
COc1ccc(O)c(/C=N/Nc2nc(C)cc(-c3ccccc3)n2)c1 | -1.6 | 5.9 | · | 6.3 | 6.8 | 3.0 | ·
COc1ccccc1N1CCN(CCCCNS(=O)(=O)c2cccc3c(N(C)C)cccc23)CC1 | · | · | -4.7 | · | · | · | ·
CC1Cc2ccccc2N1S(=O)(=O)c1cnc(Cl)c(Br)c1 (stereo not drawn) | -1.5 | 14.3 | -6.0 | 3.7 | -0.7 | 39.8* | 35.5*
O=C(CCl)Nc1ccccc1Sc1ccccc1 | 2.2 | 17.3 | 14.2 | 0.7 | -5.9 | 41.0* | 34.1*
CCOc1cc(/C=C2/NC(=O)N(CC(=O)Nc3cccc(C)c3)C2=O)ccc1OCC(N)=O | -3.0 | -25.3 | 14.9 | -0.3 | 5.4 | 10.7 | ·
CCCCOC(=O)c1ccc(NC(C)=O)cc1 | 2.1 | -24.1 | 62.3 | 4.9 | -13.8 | -21.8 | ·
